What was measured:
[1] = test system: RAW264.7; assay: Inhibition of LPS-induced nitric oxide production in mouse RAW264.7 cells after 24 hrs by Griess assay; format: functional, cell-based; details: RAW264.7, 24 h
Method in brief: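 RAW 264.7 cells seeded at 2 × 10^6 cells/mL and stimulated with 1 μg/mL LPS, with or without compounds, for 24 h at 37 °C. Cell-free supernatant was mixed 1:1 with Griess reagent (2% sulfanilamide in 5% phosphoric acid plus 0.2% N-(1-naphthyl)ethylenediamine). Nitrite was read at 550 nm against sodium nitrite standards. Aminoguanidine and indomethacin were positive controls. Means ± SD from triplicate experiments.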

[2] = test system: RAW264.7; assay: Cytotoxicity against mouse RAW264.7 cells assessed as cell viability at nitric oxide IC50 level by MTT assay; format: cell-based
Method in brief: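 Viability was read by MTT colorimetric assay on the cells remaining after the NO assay. That assay seeded RAW 264.7 cells at 2 × 10^6 cells/mL and stimulated them with 1 μg/mL LPS, with or without compounds, for 24 h at 37 °C.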

SMILES | IC50 [1] [µM] | Activity [2]
C=C[C@]1(C)CC[C@@]2(C)c3cc(O)c(O)c(C)c3CC[C@@H]2C1 | 7.4 | Non-toxic
C=C[C@]1(C)CC[C@]2(C)[C@H](CC[C@H]3[C@@](C)(CO)C(=O)C=C[C@]32O)C1 | – | Non-toxic
CC1=C2C(=O)C3=C([C@@H](O)[C@H]2OC1=O)[C@]1(C)CCCC(C)(C)[C@H]1CC3 | > 20 | Non-toxic
CC1=C2C=C3CC[C@@H]4C(C)(C)CCC[C@@]4(C)[C@@H]3[C@H](O)[C@H]2OC1=O | > 20 | Non-toxic
CC1=C2C=C3[C@@H](O)C[C@@H]4C(C)(C)CCC[C@@]4(C)[C@@H]3[C@@H](O)[C@H]2OC1=O | > 20 | Non-toxic
C=C1C[C@@]23CC[C@@H]4C(C)(C)C(=O)CC[C@@]4(C)[C@@H]2C[C@@H]1[C@@H](O)C3=O | > 20 | Non-toxic
CC1=C[C@]23C(=O)[C@@H](C=C(CO)[C@@H](O)[C@]2(O)[C@H]1O)[C@H]1[C@@H](C[C@H]3C)C1(C)C [INGENOL] | > 20 | Non-toxic
N=C(N)NN [PIMAGEDINE] | 18.7 | –

The next lines start with results.

IC50 [1] [µM] | SMILES | Activity [2]
> 20 | C=C[C@]1(C)CC[C@@]2(C)C3=CC(=O)O[C@@H]3C(C)(C)C[C@H](O)[C@@H]2C1 | Non-toxic
5.6 | CC1=C2[C@H](OC1=O)[C@H](O)[C@H]1[C@]3(C)CCCC(C)(C)[C@H]3CC[C@@]1(O)[C@H]2O | Non-toxic
> 20 | CC1=C2[C@@H](O)[C@@]3(O)CC[C@@H]4C(C)(C)CCC[C@@]4(C)[C@@H]3[C@@H](O)[C@H]2OC1=O | Non-toxic
12.6 | CC1=C2[C@H]3O[C@]34CC[C@@H]3C(C)(C)CCC[C@@]3(C)[C@@H]4[C@@H](O)[C@H]2OC1=O | Non-toxic
> 20 | CC1=C2[C@@H](O)C3=C([C@@H](O)[C@H]2OC1=O)[C@]1(C)CCCC(C)(C)[C@H]1CC3 | Non-toxic
> 20 | CC1=C2[C@@H](O)C3=CC[C@@H]4C(C)(C)CCC[C@@]4(C)[C@@H]3[C@@H](O)[C@H]2OC1=O | Non-toxic
9.4 | C[C@H]1C[C@]2(OC(=O)/C=C/c3ccccc3)C(=O)/C(CO)=C/[C@@H]3[C@H](CC[C@@]4(C)O[C@H]4[C@H]2[C@H]1O)C3(C)C | Non-toxic
12.5 | COc1ccc2c(c1)c(CC(=O)O)c(C)n2C(=O)c1ccc(Cl)cc1 [INDOMETHACIN] | –

— ChEMBL document CHEMBL3779830, “Diterpenoids from the Roots of Euphorbia fischeriana with Inhibitory Effects on Nitric Oxide Production” (J Nat Prod, 2016)
